Laboratory results: ChEMBL document CHEMBL1149875, “DNA threading bis(9-aminoacridine-4-carboxamides): effects of piperidine sidechains on DNA binding, cytotoxicity and cell cycle arrest” (Bioorg Med Chem, 2008)
The source made the active and inactive calls. No cut-off for these calls is given here. *1 amine or outer side, *2 acyl side, *3 side chain or, on linkers, in order; H or OH if unused. Where a SMILES comes first, the peptide text is derived from it. Bridges are numbered along the chain shown (N, C = ends). Roman numbers before positions name the chains, in order. [ ]: non-standard residue; d: D form. Actinocin(1to9) = Cc1c2oc3c(C)ccc(C(=O)[*:2])c3nc-2c(C(=O)[*:1])c(N)c1=O; NMeV = CN[C@H](C(=O)O)C(C)C; Sar = CNCC(=O)O

Assays:
Escherichia coli = assay: Binding affinity to Escherichia coli pBR322 DNA assessed as equivalence binding ratio by agarose gel electrophoresis
Summary of the method: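 Supercoiled pBR322 closed circular DNA (150 ng, 23.6 µM bp) mixed with dimer in tris acetate buffer pH 7.5, 40 mM for Pip dimers and 10 mM for NMP dimers; 1 h dark incubation at room temperature; 0.8% agarose gel, 74 V (5 V/cm), 1 h 15 min. Equivalence ratio in base-pair units, taken where supercoiling is removed and closed and nicked circles co-migrate; ≥3 titrations.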

CCRF-CEM [1] = assay: Cytotoxicity against human CCRF-CEM cells after 72 hrs; type: functional, cell-based
Summary of the method: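 CCRF-CEM human leukaemia cells exposed to agents for 72 h at 37 °C in RPMI 1640 with 10% foetal bovine serum. Cells counted with a Coulter Counter, duplicates per concentration, experiment repeated ≥3 times; IC50 from curve fitting.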

CCRF-CEM [2] = assay: Cell cycle arrest in human CCRF-CEM cells assessed as accumulation at G2/M phase after 24 hrs by flow cytometry; type: functional, cell-based
Summary of the method: (§1)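 CCRF-CEM cells seeded at 1 × 10^5 per ml in flasks and grown 24 h. Drug then added at 1×, 2×, 5× or 10× the measured 72 h IC50 and cells incubated a further 24 h; untreated controls. Cells washed in PBS, fixed in ice-cold ethanol, stained with propidium iodide and analysed by flow cytometry for % cells at G2/M.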

CCRF-CEM [3] = assay: Cell cycle arrest in human CCRF-CEM cells assessed as accumulation at G2/M phase at 5 times IC50 after 24 hrs by flow cytometry; type: functional; summary of the method: as §1
CCRF-CEM [4] = assay: Cell cycle arrest in human CCRF-CEM cells assessed as accumulation at G2/M phase at 10 times IC50 after 24 hrs by flow cytometry; type: functional; summary of the method: as §1
CCRF-CEM [5] = assay: Cell cycle arrest in human CCRF-CEM cells assessed as accumulation at G2/M phase at 1 time IC50 after 24 hrs by flow cytometry; type: functional; summary of the method: as §1

Row | Structure (SMILES) | Ratio (Escherichia coli) | IC50 (CCRF-CEM [1]) | Activity (CCRF-CEM [2]) | Activity (CCRF-CEM [3]) | Activity (CCRF-CEM [4]) | Activity (CCRF-CEM [5])
1 | O=C(NCCN1CCCCC1)c1cccc2c(NCCCCCCCCNc3c4ccccc4nc4c(C(=O)NCCN5CCCCC5)cccc34)c3ccccc3nc12 | 0.16 | 99 nM | inactive |  |  | 
2 | CN1CCC(NC(=O)c2cccc3c(NCCN4CCN(CCNc5c6ccccc6nc6c(C(=O)NC7CCN(C)CC7)cccc56)CC4)c4ccccc4nc23)CC1 |  | 800 nM |  | 52% |  | 
3 | O=C(NCCN1CCCCC1)c1cccc2c(NCCCCNCCCNc3c4ccccc4nc4c(C(=O)NCCN5CCCCC5)cccc34)c3ccccc3nc12 | 0.135 | 230 nM | inactive |  |  | 
4 | O=C(NCCN1CCCCC1)c1cccc2c(NCCNCCNCCNc3c4ccccc4nc4c(C(=O)NCCN5CCCCC5)cccc34)c3ccccc3nc12 | 0.16 | 270 nM | inactive |  |  | 
5 | CN1CCC(NC(=O)c2cccc3c(NCCNCCNCCNc4c5ccccc5nc5c(C(=O)NC6CCN(C)CC6)cccc45)c4ccccc4nc23)CC1 | 0.11 | 1100 nM |  |  | 40% | 
6 | COc1cc(NS(C)(=O)=O)ccc1Nc1c2ccccc2nc2ccccc12 [AMSACRINE] |  | 130 nM |  |  |  | 68%
7 | CN1CCC(NC(=O)c2cccc3c(NCCCNCCCNc4c5ccccc5nc5c(C(=O)NC6CCN(C)CC6)cccc45)c4ccccc4nc23)CC1 | 0.24 | 680 nM |  |  | 50% | 
8 | CN(C)CCNC(=O)c1cccc2c(N)c3ccccc3nc12 |  | 120 nM |  |  | 61% | 
9 | CN1CCC(NC(=O)c2cccc3c(NCCCCCCNc4c5ccccc5nc5c(C(=O)NC6CCN(C)CC6)cccc45)c4ccccc4nc23)CC1 | 0.25 | 210 nM |  |  |  | 
10 | O=C(NCCN1CCCCC1)c1cccc2c(NCCCCCCNc3c4ccccc4nc4c(C(=O)NCCN5CCCCC5)cccc34)c3ccccc3nc12 | 0.14 | 200 nM | inactive |  |  | 
11 | O=C(NCCN1CCCCC1)c1cccc2c(NCCN3CCN(CCNc4c5ccccc5nc5c(C(=O)NCCN6CCCCC6)cccc45)CC3)c3ccccc3nc12 | 0.13 | 130 nM | inactive |  |  | 
12 | CN1CCC(NC(=O)c2cccc3c(NCCCCCCCCNc4c5ccccc5nc5c(C(=O)NC6CCN(C)CC6)cccc45)c4ccccc4nc23)CC1 | 0.175 | 130 nM |  |  | 43% | 
13 | CN1CCC(NC(=O)c2cccc3c(NCCCCNCCCNc4c5ccccc5nc5c(C(=O)NC6CCN(C)CC6)cccc45)c4ccccc4nc23)CC1 | 0.21 | 340 nM |  |  |  | 
14 | O=C(NCCN1CCCCC1)c1cccc2c(NCCCNCCCNc3c4ccccc4nc4c(C(=O)NCCN5CCCCC5)cccc34)c3ccccc3nc12 | 0.14 | 260 nM | inactive |  |  | 
15 | Cc1c2oc3c(C)ccc(C(=O)N[C@@H]4C(=O)N[C@H](C(C)C)C(=O)N5CCC[C@H]5C(=O)N(C)CC(=O)N(C)[C@@H](C(C)C)C(=O)O[C@@H]4C)c3nc-2c(C(=O)N[C@@H]2C(=O)N[C@H](C(C)C)C(=O)N3CCC[C@H]3C(=O)N(C)CC(=O)N(C)[C@@H](C(C)C)C(=O)O[C@@H]2C)c(N)c1=O [DACTINOMYCIN] (I: T[dV]P[Sar][NMeV] / II: T[dV]P[Sar][NMeV]; ester I:1-I:C, II:1-II:C; linker I:N-II:N via Actinocin(1to9)) |  | 1.6 nM | inactive |  |  | 
